Test results: ChEMBL document CHEMBL4513216, “Probing the Open Global Health Chemical Diversity Library for Multistage-Active Starting Points for Next-Generation Antimalarials” (ACS Infect Dis, 2020)

Assay: Toxicity liver stage against HepG2, at 10uM
Assay type: cell-based
Design: test concentration 10 uM, cell line HepG2-A16-CD81EGFP
Conditions: human, HepG2-A16-CD81EGFP cells; read-out: INHIBITION
Outline: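 Uninfected HepG2-A16-CD81EGFP cells, 3 × 10^3 per well, 1536-well, plated on prespotted compound at 10 μM final, parasite-free screening media added to match infected plates; puromycin 10 μM positive, DMSO 0.5% negative; run in parallel with 48 h PbLuc assay at 37 °C, 5% CO2; viability by CellTiter-Glo luminescence, normalized to controls.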

SMILES	cytotoxicity at 10 µM
CCN(CC)CCN1CCO[C@H]2[C@@H](OCc3ccccn3)CC[C@@H]21	-7.66%
NC(=O)C(NC(=O)c1cc(Br)c[nH]1)c1ccccc1 (configuration not stated)	0.172%
C1CC(c2noc(C3CC3)n2)CN(Cc2noc(C3CC3)n2)C1 (configuration not stated)	-5.16%
CCN(CC)CC1CN(Cc2nccs2)Cc2nccn2C1 (configuration not stated)	1.13%
O=C(NCc1ccccc1Cn1cncn1)C1CCCC1	-2.34%
Cc1ccc2c(c1)c(CNC(=O)C1CCN(CC(N)=O)CC1)nn2C	-3.17%
CCC1CN(Cc2ccccc2)CCN1Cc1nnc(C2CCC2)o1 (configuration not stated)	-11.2%
CCCn1cc(C(=O)NCCc2ccc3c(c2)OCO3)c(C)n1	96.3%
CN1CCN(c2ncccn2)CC12CCC(=O)N(CC1CC1)CC2 (configuration not stated)	2.6%
O=C(c1sccc1Br)N1CCOCC1	-2.34%
COc1cccc(F)c1-c1nc2c([nH]1)c(C1CC1)nn2C	0.271%
CCCc1nc(N(C)CCN2CCCCCC2)c2cnn(C)c2n1	3.22%
Cc1nc(N2CCOCC2)nc(C)c1NC(=O)COc1ccccc1	4.17%
CN1CC(Oc2ccc(Cl)cc2)=NC(SCC(=O)Nc2ccccc2)=N1	-0.943%
Cc1ccccc1C1CN(c2cnn(C)c(=O)c2Cl)CCO1 (configuration not stated)	-19.4%
CC(Cn1cccn1)NC(=O)N1CCC(NS(C)(=O)=O)CC1 (configuration not stated)	-0.508%
COc1ccc(C2CC(=O)Nc3c2cnn3C2CCCC2)cc1 (configuration not stated)	-9.41%
CNC(=O)Nc1cnc2cc(Cl)ccc2c1O	-30%
CC(C)c1nnc(CN2CC(n3cccn3)Cc3ccccc32)o1 (configuration not stated)	-146%
CC(=O)N1CCOC2(CCCN(Cc3ccc(N(C)C)cc3)C2)C1 (configuration not stated)	0.603%
CN(Cc1cccc(C#N)c1)Cn1nc(C(C)(C)C)ccc1=O	-1.64%
CCc1nc2n(n1)CC(NCc1nnc(C(C)C)o1)CC2 (configuration not stated)	-15.7%
Cc1cc(C)n(C2CN(Cc3noc(C4CC4)n3)C2)n1	0.738%

SMILES	cytotoxicity at 10 µM
CC(C)c1noc(OCC(=O)N2CCCCC2C)n1 (configuration not stated)	1.45%
CN(C)S(=O)(=O)N1CCN(C(=O)c2cc(-c3ccccc3)[nH]n2)CC1	-0.665%
CN(C)C(=O)CN1CCN(C(=O)Cc2csc(-c3ncccn3)n2)CC1	-8.52%
OCCN1CCC(c2cncc(-c3cccc(Cl)c3)n2)CC1	-31.7%
c1ccc2c(N3CCOC(Cn4cccn4)C3)ncnc2c1 (configuration not stated)	-1.04%
CC(C)n1cnnc1CN(C)Cc1cnc(-c2cccs2)nc1	8.55%
CCOc1cc(C)nc(N2CCN(C(=O)c3ccncc3)CC2)n1	3.12%
O=C(NCC1COCCO1)c1csc(Cc2ccccc2)n1 (configuration not stated)	-0.857%
COc1ccc(S(=O)(=O)N2CCc3ccc(F)cc32)cc1C(=O)O	-11.4%
CC(C)c1nn(C)c(Cl)c1CNCc1ccc(N(C)C)nc1	-13.6%
COc1ccccc1-c1ncc(CN2CCCC(CCC(N)=O)C2)s1 (configuration not stated)	-6.34%
COc1ccccc1OCC(=O)NS(=O)(=O)c1cccnc1	-4.69%
CC(=O)NCCNC(=O)c1cc(COc2ccccc2)[nH]n1	-1.32%
CCOCC1CN(S(=O)(=O)N(C)C)Cc2cnn(CC)c21 (configuration not stated)	2.26%
Cc1ccc(CN2CC[C@@H](NC(=O)c3cccnc3)[C@H](O)C2)o1	2.52%
CCCN1CCc2nc(SCc3ccccc3)[nH]c(=O)c2C1	0.279%
Cc1nc2c(c(NCC3Cc4ccccc4CN3C)n1)CCNCC2 (configuration not stated)	-9.08%
COCCNC(=O)NCCn1nc(C(F)(F)F)n(C)c1=O	-2.06%
COc1c(C2CCCN2Cc2nc(C)c(C)o2)c(C)nn1C (configuration not stated)	-2%
COc1ccc(C(=O)NCC(c2cccn2C)N2CCN(C)CC2)cc1 (configuration not stated)	8.19%
Cc1ccccc1CN(C)C(=O)CN1CCOC(Cn2cccn2)C1 (configuration not stated)	-5.1%
O=C(c1ccc(F)cc1)N1C[C@@H]2OCCN(c3ncccn3)[C@@H]2C1	-9.55%
CC1CC(=O)c2cc(C(=O)N3CCc4ccccc4C3)c(=O)[nH]c2C1 (configuration not stated)	-4.65%

SMILES	cytotoxicity at 10 µM
Cc1ccc(NC2CCN(C(=O)CCc3ccco3)CC2)nn1	-2.97%
Cc1nc(CCN2CCC(Oc3ccccc3F)CC2)c(C)s1	7.08%
CCn1cc(NC(=O)N2CCN(CCSc3ccccc3)CC2)cn1	-0.095%
CCN(Cc1cccc(NC(=O)COCCOC)c1)C(C)=O	-136%
CCOC(C)c1nc(CN2CCN(c3ncc(C)cn3)CC2)cs1 (configuration not stated)	-0.509%
Cc1ccccc1CC(C)(C)NC(=O)COc1cccc(C(N)=O)c1	20.4%
c1cc(CNCC2Cn3nncc3CO2)co1 (configuration not stated)	7.8%
CNC(=O)CN1CCOCC2(CCCN(Cc3ccoc3)C2)C1 (configuration not stated)	6.65%
Cc1nn(C)cc1CN(Cc1ccccn1)Cc1ccccc1Cl	1.2%
CN(C(=O)CN1CCCc2cc(F)cc(F)c21)c1ccccc1	14.2%
CCN(CC)C1COc2c(cc(Br)c(C)c2C)C1=O (configuration not stated)	0.331%
Cc1csc(N2CCCN(C(=O)CCNc3ncccn3)CC2)n1	-10.5%
CCSc1ccc(C(=O)N2CCCCC2C(=O)N2CCCC2)cn1 (configuration not stated)	10.5%
COc1cc2nc3n(c(=O)c2cc1OC)CCN(C)CC3	2.39%
CCn1nnc(NCc2cc(Cl)cc(Cl)c2OC)n1	13.6%
COCCO[C@H]1CCN(C(=O)c2cnoc2C)[C@H]1Cc1cnn(C)c1	-69.6%
CCc1nc(CN2CCCC(NCc3nc4cccnc4[nH]3)C2)no1 (configuration not stated)	1.92%
CC(C)CC(NCc1cccs1)c1ccccn1 (configuration not stated)	3.46%
Cc1ccc(C)c(-c2[nH]c3ccccc3c2C(=O)O)c1	1.55%
CN(C)C[C@@H]1CCC[C@@H]2CN(c3cccnc3)C[C@@H]21	-11.9%
CCS(=O)(=O)N1C[C@@H]2COC[C@@H](Cc3nc(C)no3)[C@@H]2C1	9.04%
Cc1nc(CN2CCC(N3CCN(C)C3=O)CC2)no1	-22%
O=C(O)CCc1cn(C2CCN(c3ncccc3Cl)CC2)nn1	-49.3%

SMILES	cytotoxicity at 10 µM
CN(Cc1cc2n(n1)CCCN(C(=O)N1CCCC1)C2)Cc1nccs1	-0.63%
CC(C)(C)c1noc(CCCC(=O)N2CCNC(=O)C2)n1	-4.28%
CCc1cc(NCCNc2cccnc2)n2nccc2n1	-11.9%
CC(C)N(C)Cc1nnc2n1CCCN(S(=O)(=O)C1CC1)C2	-0.48%
Cc1ccc(N2CCCC(N(C)c3nn4cc(C)nc4s3)C2)nn1 (configuration not stated)	8.45%
CC(C)C(=O)NC1CCN(c2cccc(OC(F)(F)F)c2)C1=O (configuration not stated)	-4.13%
COCCO[C@H]1CCN(C(=O)c2ccno2)[C@H]1Cc1ccncc1	-78.1%
C=c1ncsc1=C1NC(c2cccc(CN3CCOCC3)c2)=NO1	-11.3%
Cc1nc(CC(C)C)sc1C(=O)N1CCC(C2(C)OCCO2)CC1	4.21%
Cc1cccc(CN2CCC3(CCC(C(=O)N(C)C)O3)CC2)n1 (configuration not stated)	3.14%
O=C1[C@H]2CN(Cc3ccccc3)C[C@H]2CN1CCN1CCCC1	-3.84%
COCC(O)CN1CCC(=O)N(Cc2ccco2)Cc2ccccc21 (configuration not stated)	-5.62%
Cc1ccc(N2CCC(CCN3CCCC3=O)CC2)nn1	6.35%
COc1nn(C)c2c1CCCN(C(=O)c1ccccc1)C2	-9.76%
CC(=O)N1CCCC1c1nccc(C)n1 (configuration not stated)	1.31%
Cc1csc([C@H]2C[C@@H]3CCN(Cc4cc(C)on4)C[C@H]3O2)n1	-99.4%
CCC(CO)N(Cc1ccsc1)Cc1cccc(O)c1 (configuration not stated)	0.616%
O=C(c1ccsc1)N1CCC2(CC1)CCN(S(=O)(=O)C1CC1)CC2	-109%
Cc1ccc2c(c1)C(=O)NCC1(CCN(C(=O)c3ccccn3)CC1)O2	-25%
COc1cc(NCc2c(C)noc2C)c(OC)cc1Cl	47%
COCC1c2nnn(C)c2CCN1C(=O)c1ccc(OC)c(F)c1 (configuration not stated)	-105%
CCc1ccc(-c2cc(C(F)(F)F)nc(N3CCC(N)CC3)n2)cc1	91.5%
CN(CCO)Cc1nnc(C2CCN(C(=O)c3cccn3C)CC2)n1C	-0.537%

SMILES	cytotoxicity at 10 µM
O=C1C(NCc2nnc3n2CCCC3)CCN1c1ccccc1F (configuration not stated)	-4.92%
COC(=O)c1ccc(N2CCN(CC(=O)NC(N)=O)C(C)C2)cc1 (configuration not stated)	-4.54%
CC(C)N1CCC2(CCCN(C(=O)c3cncn3C)C2)CC1	-0.0499%
CC(C)c1nnc2n1CCN(C(=O)c1cn(-c3ccccc3)nn1)C2	-144%
NC(=O)c1cnn2c1NCC(CNCCOc1ccccc1)C2 (configuration not stated)	-11.4%
Cn1c(CCN2CCN(CCc3ccccc3)CC2)nc2ccccc21	-43.7%
Cc1ccccc1CC1(CO)CCCN(c2ncncc2C(C)C)C1 (configuration not stated)	-22.2%
COc1nn(C)c2c1CCCN(C(=O)c1cc[nH]n1)C2	-5.2%
CC(NC(=O)CN1CCN(c2ccncc2Cl)CC1)c1ccco1 (configuration not stated)	-6.02%
CC(C)N(C)Cc1nnn2c1CN(Cc1cccnc1)CCC2	11.3%
CO[C@H]1CCN(c2nnc(C)s2)C[C@@H]1Cc1cccc(C)c1	16.6%
CCN(CC)CC1CCN(Cc2ncc(C(C)(C)C)o2)CC1	-7.22%
CCC[C@@H]1CN(c2cncc(C(=O)N3CCOCC3)n2)C[C@H]1N(C)C	4.63%
COc1ccc(CCN(C)C(=O)CN2C(=O)OC[C@@H]2C(C)C)cc1OC	-11%
COc1cc(C)sc1C(=O)N1CCCC(n2nc(C)nc2C)C1 (configuration not stated)	-13.6%
CO[C@@H]1CO[C@@]2(CCCN(C(=O)N3CCCC3)C2)C1	-98.6%
CCC(C)(NCc1nnc(C(C)(C)C)o1)c1nccs1 (configuration not stated)	19.2%
CCC(NC(=O)NCC(=O)Nc1ccc(F)cc1)c1ccncc1 (configuration not stated)	-10.9%
COc1ccc(-c2nc(CCNCc3ccncc3)co2)cc1	-6.11%
CC(C)(C)NC(=O)CNc1ccc(Br)cn1	-2.81%
